Experimental data from ChEMBL document CHEMBL1124354, “Potential antiatherosclerotic agents. 6. Hypocholesterolemic trisubstituted urea analogues” (J Med Chem, 1989).
Values belong to the compound of their own block, whether it stands above or below them.

Legend:
[1] = target: T1, Sterol O-acyltransferase 1 (Rattus norvegicus, UniProt O70536); test: In vitro inhibitory concentration against acyl coenzyme A:cholesterol acyltransferase derived from rat adrenals
T1 sequence (O70536 whole entry): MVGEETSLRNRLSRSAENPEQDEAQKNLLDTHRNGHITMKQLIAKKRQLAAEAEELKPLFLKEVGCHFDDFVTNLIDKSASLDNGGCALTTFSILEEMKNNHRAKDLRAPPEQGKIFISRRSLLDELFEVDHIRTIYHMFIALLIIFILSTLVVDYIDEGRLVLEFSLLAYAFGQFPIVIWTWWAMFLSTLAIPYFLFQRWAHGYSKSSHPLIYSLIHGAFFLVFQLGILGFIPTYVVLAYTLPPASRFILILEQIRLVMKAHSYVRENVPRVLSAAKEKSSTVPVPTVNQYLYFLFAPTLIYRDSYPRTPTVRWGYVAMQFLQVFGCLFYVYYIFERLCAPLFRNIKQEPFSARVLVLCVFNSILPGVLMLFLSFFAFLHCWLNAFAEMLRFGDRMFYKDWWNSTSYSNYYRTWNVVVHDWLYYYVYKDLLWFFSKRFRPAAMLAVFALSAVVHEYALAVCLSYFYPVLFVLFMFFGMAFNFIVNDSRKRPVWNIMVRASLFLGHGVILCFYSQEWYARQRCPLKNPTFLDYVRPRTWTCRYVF
Outline: (§1)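 Rat adrenal homogenate in 0.2 M KH2PO4 buffer pH 7.4, 1000g supernatant (microsomal fraction) as enzyme; preincubated with BSA and test compound at graded concentrations, 37 °C 10 min, then [14C]oleoyl-CoA 0.4 µCi, 37 °C 30 min. Lipids extracted, cholesteryl ester isolated by TLC and counted. Triplicate tubes per concentration; IC50 by linear regression of means.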

[2] = target: T2, Sterol O-acyltransferase 1 (Rattus norvegicus) (UniProt O70536); test: Liver hypolipidemic activity in rats; format: functional
T2 sequence (whole entry): T1 sequence (O70536 whole entry)
Outline: (§2)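 Male CD-1 Sprague-Dawley rats, 140–150 g, fed 1% cholesterol/0.5% cholic acid diet with compound admixed at 0.01% (about 10 mg/kg/day) for 7 days. Serum and liver cholesterol measured by Technicon autoanalyzer methods; expressed as percent of control.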

[3] = target: T2, Sterol O-acyltransferase 1 (Rattus norvegicus); test: Serum hypolipidemic activity in rats; format: functional; outline: as §2
[4] = target: T2, Sterol O-acyltransferase 1 (Rattus norvegicus); test: (§3) In vitro percentage inhibition against acyl coenzyme A:cholesterol acyltransferase derived from rat adrenals; set-up: concentration or dose not given beside the values; conditions: concentration not given here
Outline: (§4)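 Rat adrenal 1000g supernatant (microsomal ACAT) in 0.2 M KH2PO4 pH 7.4 with BSA; test compound at final 5.2 µg/mL, preincubated 37 °C 10 min; [14C]oleoyl-CoA (0.4 µCi) added, 37 °C 30 min. Cholesteryl ester separated by TLC, scintillation counted; mean percent inhibition against compound-free control.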

[5] = target: T2, Sterol O-acyltransferase 1 (Rattus norvegicus); test: as §3; conditions: concentration not given here
Outline: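 Rat adrenals homogenized in 0.2 M KH2PO4 (pH 7.4), spun at 1000g for 15 min at 5 °C; supernatant used as enzyme. Preincubated with BSA and test compound (final 5.2 µg/mL) at 37 °C for 10 min, then [14C]oleoyl-CoA (0.4 µCi) added for 30 min at 37 °C. Cholesteryl ester isolated by TLC and counted. Mean percent inhibition versus control without compound.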

[6] = target: T2, Sterol O-acyltransferase 1 (Rattus norvegicus); test: In vitro percentage inhibition againstAcyl coenzyme A:cholesterol acyltransferase derived from rat adrenals; conditions: concentration not given here; outline: as §4
[7] = target: T1, Sterol O-acyltransferase 1; test: In vitro inhibitory concentration against Acyl coenzyme A:cholesterol acyltransferase derived from rat adrenals; outline: as §1
[8] = target: T2, Sterol O-acyltransferase 1 (Rattus norvegicus); test: In vitro percentage inhibition against Acyl coenzyme A:cholesterol acyltransferase derived from rat adrenals; set-up: concentration or dose not given beside the values; conditions: concentration not given here; outline: as §4
[9] = target: T2, Sterol O-acyltransferase 1 (Rattus norvegicus); test: In vitro percentage inhibition against ACAT derived from rat adrenals; conditions: concentration not given here; outline: as §4
[10] = target: T1, Sterol O-acyltransferase 1; test: In vitro inhibitory concentration against ACAT derived from rat adrenals; outline: as §1

Compound: CCCCN(CCCC)C(=O)Nc1ccc(OCC)cc1
inhibition [5]: 79%

Compound: CCCCN(CCCC)C(=O)Nc1cccc(Cl)c1C
inhibition [4]: 80% | IC50 [1]: 4.08 µM | LS [2]: 93% | SS [3]: 87%

Compound: CCCCCCCCCCCCCCCCCCN(CCCCCCCCCCCCCCCCCC)C(=O)Nc1ccc(C)cc1C
inhibition [8]: -6% | LS [2]: 123% | SS [3]: 106%

Compound: CCCCCCCCCCCCN(CCCCCCCCCCCC)C(=O)Nc1ccc(C)cc1C
inhibition [8]: 26% | LS [2]: 120% | SS [3]: 86%

Compound: CCCCCCCN(Cc1ccco1)C(=O)Nc1c(Cl)cc(Cl)cc1Cl
inhibition [8]: 96% | LS [2]: 34% | SS [3]: 37% | IC50 [7]: 0.407 µM

Compound: C#CCN(CC#C)C(=O)Nc1ccc(C)cc1C
inhibition [8]: 33% | LS [2]: 93% | SS [3]: 73%

Compound: CCCCCCCCCCN(CCCCCCCCCC)C(=O)Nc1ccc(C)cc1C
inhibition [8]: 64% | LS [2]: 66% | SS [3]: 71% | IC50 [7]: 0.63 µM

Compound: CCCCCCCN(Cc1cccs1)C(=O)Nc1cc(C)c(C)cc1C
IC50 [10]: 1.45 µM | LS [2]: 25% | SS [3]: 54%

Compound: Cc1ccc(NC(=O)N(CCC(C)CC(C)(C)C)CCC(C)CC(C)(C)C)c(C)c1 (stereo unspecified)
inhibition [8]: 90% | LS [2]: 70% | SS [3]: 71%

Compound: CCCCCCCN(CCCCCCC)C(=O)Nc1ccc(C)cc1C
inhibition [8]: 91% | LS [2]: 15% | SS [3]: 65% | IC50 [7]: 0.721 µM

Compound: CCCCCCN(CCCCCC)C(=O)Nc1ccc(C)cc1C
inhibition [8]: 95% | LS [2]: 36% | SS [3]: 59% | IC50 [7]: 0.331 µM

Compound: CCCCN(CCCC)C(=O)Nc1ccc(C)cc1C
inhibition [4]: 81% | IC50 [1]: 9.84 µM | LS [2]: 78% | SS [3]: 81%

Compound: CCCCCN(CCCCC)C(=O)Nc1ccc(C)cc1C
inhibition [9]: 90% | IC50 [10]: 0.952 µM | LS [2]: 49% | SS [3]: 82%

Compound: Cc1ccc(NC(=O)Nc2ccc(C)cc2C)c(C)c1
inhibition [8]: 10% | LS [2]: 85% | SS [3]: 100%

Compound: CCCCN(CCCC)C(=O)Nc1cccc(Cl)c1
inhibition [4]: 88% | IC50 [1]: 9.65 µM | LS [2]: 100% | SS [3]: 105%

Compound: CCCCN(CCCC)C(=O)Nc1cc(Cl)cc(Cl)c1
inhibition [4]: 79% | IC50 [1]: 4.38 µM | LS [2]: 93% | SS [3]: 76%

Compound: Cc1ccc(NC(=O)N(CCC(C)C)CCC(C)C)c(C)c1
inhibition [4]: 89% | IC50 [1]: 4.7 µM | LS [2]: 65% | SS [3]: 66%

Compound: CCCCc1ccc(NC(=O)N(CCCC)CCCC)cc1
inhibition [4]: 94% | IC50 [1]: 9.13 µM | LS [2]: 100% | SS [3]: 63%

Compound: CCCCCCCCN(CCCCCCCC)C(=O)Nc1ccc(C)cc1C
inhibition [8]: 89% | LS [2]: 22% | SS [3]: 47%

Compound: CCCCN(CCCC)C(=O)Nc1cc(C)ccc1C
inhibition [8]: 96% | LS [2]: 110% | SS [3]: 127%

Compound: CCCCN(CCCC)C(=O)Nc1ccc(C)c(Cl)c1
inhibition [4]: 91% | IC50 [1]: 6.43 µM | LS [2]: 98% | SS [3]: 110%

Compound: CCCCN(CCCC)C(=O)Nc1cccc(C(C)=O)c1
inhibition [8]: 51% | LS [2]: 100% | SS [3]: 64%

Compound: CCCCCCCCCCCCCCN(CCCCCCCCCCCCCC)C(=O)Nc1ccc(C)cc1C
inhibition [8]: -7% | LS [2]: 121% | SS [3]: 107%

Compound: CCCCN(CCCC)C(=O)Nc1cccc(C)c1
inhibition [4]: 78% | IC50 [1]: 4.76 µM

Compound: CCCCN(CCCC)C(=O)Nc1cc(C)cc(C)c1
inhibition [4]: 84% | IC50 [1]: 3.55 µM | LS [2]: 76% | SS [3]: 100%

Further lines, results first:

IC50 [1]: 6.77 µM | LS [2]: 64% | SS [3]: 62%
Compound: Cc1c(Cl)cccc1NC(=O)N(CCC(C)(C)C)Cc1cccs1

inhibition [4]: 94% | IC50 [1]: 7.75 µM
Compound: O=C(Nc1cccc(Cl)c1)N(Cc1ccccc1)Cc1ccccc1

inhibition [6]: 52%
Compound: O=C(Nc1ccc([N+](=O)[O-])cc1)N(Cc1ccccc1)Cc1ccccc1

LS [2]: 28% | SS [3]: 56% | IC50 [7]: 0.484 µM
Compound: CCCCCCCN(Cc1cccs1)C(=O)Nc1cc(Cl)c(Cl)cc1Cl

inhibition [8]: 69% | LS [2]: 20% | SS [3]: 47% | IC50 [7]: 0.446 µM
Compound: Cc1cc(C)c(NC(=O)N(Cc2ccccc2)Cc2ccccc2)cc1C

inhibition [8]: 84% | IC50 [7]: 8.39 µM
Compound: Cc1c(Cl)cccc1NC(=O)N(Cc1ccccc1)Cc1ccccc1

inhibition [8]: 78% | inhibition [4]: 14% | LS [2]: 107% | SS [3]: 106%
Compound: CCCCN(Cc1ccccc1)C(=O)Nc1ccc(C)cc1

inhibition [4]: 92% | IC50 [1]: 5.77 µM | LS [2]: 86% | SS [3]: 92%
Compound: O=C(Nc1cccc(Br)c1)N(Cc1ccccc1)Cc1ccccc1

IC50 [1]: 0.977 µM | LS [2]: 56% | SS [3]: 58%
Compound: CC(C)(C)CCN(Cc1cccs1)C(=O)Nc1c(Cl)cc(Cl)cc1Cl

inhibition [8]: 94% | LS [2]: 97% | SS [3]: 84% | IC50 [7]: 18.9 µM
Compound: Cc1ccc(NC(=O)N(Cc2ccccc2)Cc2ccccc2)cc1Cl

inhibition [4]: 88% | IC50 [1]: 5.67 µM | LS [2]: 46% | SS [3]: 64%
Compound: CCCCN(Cc1ccc2c(c1)OCO2)C(=O)Nc1ccc(C)cc1C

inhibition [8]: 82% | LS [2]: 57% | SS [3]: 66%
Compound: O=C(Nc1ccc(Cl)cc1C(F)(F)F)N(Cc1ccccc1)Cc1ccccc1

inhibition [8]: 50% | LS [2]: 96% | SS [3]: 92%
Compound: O=C(NCc1ccccc1)Nc1ccccc1Cl

inhibition [8]: 9% | LS [2]: 87% | SS [3]: 130%
Compound: CCCCCCCC/C=C/CCCCCCCCN(Cc1ccc(CCCC)cc1)C(=O)Nc1ccc(C)cc1C (stereo in doubt; 161)

inhibition [8]: 68% | LS [2]: 76% | SS [3]: 165%
Compound: O=C(Nc1ccccc1C(F)(F)F)N(Cc1ccccc1)Cc1ccccc1

inhibition [8]: 85% | LS [2]: 51% | SS [3]: 65%
Compound: Cc1cccc(NC(=O)N(Cc2ccccc2)Cc2ccccc2)c1C

inhibition [9]: 70% | IC50 [10]: 21.4 µM | LS [2]: 107% | SS [3]: 99%
Compound: CCCCN(C(=O)Nc1ccc(C)cc1C)c1ccccc1

IC50 [1]: 6.75 µM | LS [2]: 73% | SS [3]: 66%
Compound: CC(C)(C)CCN(Cc1cccs1)C(=O)Nc1ccc(F)cc1F

inhibition [8]: 86% | IC50 [7]: 3.97 µM
Compound: O=C(Nc1cc(Cl)cc(Cl)c1)N(Cc1ccccc1)Cc1ccccc1

inhibition [8]: 72% | LS [2]: 60% | SS [3]: 97%
Compound: Cc1ccc(NC(=O)N(Cc2ccccc2)Cc2ccccc2)cc1C

inhibition [4]: 96% | IC50 [1]: 9.63 µM
Compound: CCOc1ccc(NC(=O)N(Cc2ccccc2)Cc2ccccc2)cc1

LS [2]: 62% | SS [3]: 72% | IC50 [7]: 7.65 µM
Compound: CCCCN(Cc1ccccc1)C(=O)Nc1ccc(Cl)cc1C

inhibition [4]: 94% | IC50 [1]: 3.23 µM | LS [2]: 89% | SS [3]: 66%
Compound: O=C(Nc1ccc(Oc2ccccc2)cc1)N(Cc1ccccc1)Cc1ccccc1

inhibition [8]: 75% | LS [2]: 91% | SS [3]: 100%
Compound: CCCCN(CCCC)C(=O)Nc1cccc(C(F)(F)F)c1

inhibition [8]: 94% | IC50 [7]: 2.89 µM
Compound: O=C(Nc1cccc(C(F)(F)F)c1)N(Cc1ccccc1)Cc1ccccc1

inhibition [8]: 71% | LS [2]: 66% | SS [3]: 97%
Compound: Cc1ccc(Cl)cc1NC(=O)N(Cc1ccccc1)Cc1ccccc1

inhibition [8]: 90% | LS [2]: 31% | SS [3]: 52%
Compound: Cc1ccc(NC(=O)N(Cc2ccccc2)Cc2ccccc2)c(C)c1

inhibition [8]: 81% | LS [2]: 84% | SS [3]: 110%
Compound: CCCCN(CC(c1ccc(Cl)cc1)c1ccc(Cl)cc1)C(=O)Nc1ccc(C)cc1C

inhibition [4]: 87% | IC50 [1]: 10.5 µM
Compound: CCCCN(CCCC)C(=O)Nc1ccc(Cl)c(C(F)(F)F)c1

inhibition [4]: 91% | IC50 [1]: 11.4 µM | LS [2]: 108% | SS [3]: 83%
Compound: CCCCN(CCCC)C(=O)Nc1ccc(F)c(Cl)c1

inhibition [8]: 63% | LS [2]: 26% | SS [3]: 53% | IC50 [7]: 3.37 µM
Compound: Cc1cc(Cl)ccc1NC(=O)N(Cc1ccccc1)Cc1ccccc1

inhibition [8]: 88% | LS [2]: 44% | SS [3]: 83%
Compound: COc1ccc(C)cc1NC(=O)N(Cc1ccccc1)Cc1ccccc1

inhibition [8]: 37% | LS [2]: 28% | SS [3]: 32% | IC50 [7]: 3.74 µM
Compound: Cc1cc(C)c(NC(=O)N(Cc2ccccc2)Cc2ccccc2)c(C)c1
